CRFR2-BP ag: agonists of CRF-BP/CRF-R2 complex, primary screen, cell-based, HEK293, calcium dye fluorescence, uHTS | CRF-binding protein / CRF receptor 2 complex (human) | calcium dye fluorescence (FLIPR); percent of saturating CRF peptide response | activation, % at 13.2 µM | 350,000 compounds, 0.46% hits;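 active = activation of at least 50%, plus an integration ratio under a set limit after plate pattern correction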
DDE Tn6 FP inh: inhibitors of Tn6 peptide binding to fibrin DD(E), primary screen, biochemical, fluorescence polarization, human fibrin, Tn6 probe; 370,000 compounds, 0.21% hits; Fibrinogen beta chain (Homo sapiens), P02675; Fibrin DD(E) TRITC-Tn6 fluorescence polarization displacement; AID 720509, 2013; inhibition, % at 8.3 µM;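 active = inhibition above a per-campaign cutoff: mean of compounds within control limits plus 3 SD, cut at about 15% in these data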
Target sequence (P02675 whole entry, looked up): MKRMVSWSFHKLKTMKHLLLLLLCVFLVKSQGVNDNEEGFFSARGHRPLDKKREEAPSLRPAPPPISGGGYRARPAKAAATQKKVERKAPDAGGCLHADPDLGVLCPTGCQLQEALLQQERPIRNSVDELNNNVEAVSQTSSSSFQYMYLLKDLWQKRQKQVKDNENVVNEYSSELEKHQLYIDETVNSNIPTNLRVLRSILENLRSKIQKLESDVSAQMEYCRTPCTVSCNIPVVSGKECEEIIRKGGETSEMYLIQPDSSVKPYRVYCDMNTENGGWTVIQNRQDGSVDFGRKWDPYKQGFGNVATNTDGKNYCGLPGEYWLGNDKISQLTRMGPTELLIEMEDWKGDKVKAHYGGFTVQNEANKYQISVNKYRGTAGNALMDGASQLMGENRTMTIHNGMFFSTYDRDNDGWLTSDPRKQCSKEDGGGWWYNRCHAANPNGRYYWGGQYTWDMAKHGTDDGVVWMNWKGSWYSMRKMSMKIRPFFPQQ
CRFBP-R2 block: antagonists of CRF-BP/CRF-R2 complex, primary screen, cell-based, HEK293, calcium dye fluorescence, uHTS | CRF-induced calcium fluorescence | inhibition, % at 11.8 µM | 350,000 compounds, 0.59% hits;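 active = inhibition of the ligand-induced calcium signal above about 50% at the single tested concentration, limit read from the data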
Tn7 DDE FP: inhibitors of Tn7 peptide binding to fibrin DD(E), primary screen, biochemical, fluorescence polarization, human fibrin, Tn7 probe | FP displacement of FITC-Tn7 peptide from fibrin DD(E); 0% = median of compound wells per plate | inhibition, % at 8.3 µM | 370,000 compounds, 0.13% hits | AID 720508, 2013;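 active = inhibition above the mean of compounds falling within the control limits plus 3 SD of them, cut at about 14% in these data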
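System: human fibrin DD(E); quantity: Fibrin-DD(E) at 2 µM final; also added: fluorescent Tn7 probe at 0.1 µM; compound dosing: single nominal test concentration of 8.3 µM per compound; schedule: 10 min preincubation, 3 h with tracer, room temperature; detection: fluorescence polarization of the labelled Tn7 tracer; repeats: one replicate per compound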
Each line names hits and unclear results; the compound was inactive in the other large screens. In the library only some 1.2% were active in any assay of this set; here they are far more common.

Cc1[nH]c2ccccc2c1SCCNC(=O)c1ccc(S(=O)(=O)N2CCCC2)cc1	CRFBP-R2 block 114
CCOC(=O)/C(=C\C=C1/Sc2ccccc2N1CC)C(C)=O	CRFR2-BP ag 313
COC(=O)C1CN(Cc2cn(CCC3OCCO3)nn2)CCS(=O)(=O)N1Cc1ccc(Cl)cc1 (stereo not drawn)	none (no result: CRFR2-BP ag, CRFBP-R2 block)
COC(=O)[C@]12C[C@H](CC(=O)N3CCSCC3)C(=O)N(Cc3ccco3)C1=C[C@H](C(C)C)O[C@@H]2C1CC1	none (no result: CRFR2-BP ag, CRFBP-R2 block)
Cc1nc(CNS(=O)(=O)c2ccc3ccccc3c2)cs1	CRFBP-R2 block 65
NS(=O)(=O)c1ccc(NC(=O)CSc2nnc(COc3ccccc3Cl)n2C2CC2)cc1	CRFBP-R2 block 63
Cc1nnc(C)n1/N=C/c1cccs1	CRFBP-R2 block 55
CCCN1Cc2cccc(C(=O)NCc3ccc4c(c3)OCO4)c2C1=O	none
O=C(c1cc2nc(-c3ccc(F)cc3)cc(C(F)(F)F)n2n1)N1CCOCC1	CRFBP-R2 block 54
CC(C)CC[n+]1ccccc1/C=C/c1ccc(N(C)C)cc1	CRFR2-BP ag 51
CC(C)(C)C(=O)Nc1sc2c(c1C#N)CCCCC2	none
COc1ccc(CNCCS(=O)(=O)NCc2ccc(OC)cc2)cc1	none
O=C(NC1CCCCN(Cc2cccc(Cl)c2)C1=O)c1ccc(-c2ccccc2)cc1 (stereo not drawn)	none (no result: CRFR2-BP ag, CRFBP-R2 block)
COc1ccccc1-c1cccc2c3c([nH]c12)[C@@H]1C[C@H]2[C@@H](CN1CC3)[C@H](C)ON2C	none (no result: CRFR2-BP ag, CRFBP-R2 block)
O=C(NCc1ccc(F)cc1)c1cccc2c1C(=O)c1ccc(N3CCOCC3)cc1S2(=O)=O	none
CCOc1ccc(Cl)cc1S(=O)(=O)n1nnc2ccccc21	CRFBP-R2 block 107
COc1ccc(/C=C/C(=O)NCCSCc2ccco2)cc1OC	CRFBP-R2 block 66
O=C(O)CN1C(c2ccccc2O)Nc2ccc(Br)cc2C1c1ccccc1 (stereo not drawn)	CRFBP-R2 block 63
Cc1c(OCC(=O)NCCN2CCOCC2)ccc2c3c(c(=O)oc12)CCC3	CRFBP-R2 block 115
COC(=O)[C@]12C[C@H](CC(=O)N3CCC(c4ccccc4)CC3)C(=O)N(CCc3ccc(OC)c(OC)c3)C1=C[C@H](C(C)C)O[C@@H]2C1CC1	none (no result: CRFR2-BP ag, CRFBP-R2 block)
CN(C)c1nc(NCc2ccccc2)nc(SCC(=O)Nc2ccccc2)n1	none
Cc1cc(-c2cccs2)c2c(N)c(C(=O)c3ccc4c(c3)OCO4)sc2n1	CRFR2-BP ag 109
CCc1cccc(OCCOC(=O)CNS(=O)(=O)c2ccc(NC(C)=O)cc2)c1	none
CCOc1ccc(/C=N/n2c(-c3n[nH]c4c3CCC4)n[nH]c2=S)cc1	none (no result: CRFR2-BP ag, CRFBP-R2 block)
CC(=O)Nc1nc2n(n1)C(c1ccccc1)C=C(c1ccccc1)N2 (stereo not drawn)	none (no result: DDE Tn6 FP inh, Tn7 DDE FP)
COc1ccc(C(=O)c2sc3nc(C)cc(-c4cccs4)c3c2N)cc1OC	CRFR2-BP ag 108
COCCn1c(=N)c(C(=O)NCc2ccco2)cc2c(=O)n3cc(C)ccc3nc21	CRFBP-R2 block 83.6
Cc1cc(=O)[nH]c2ccc(S(=O)(=O)NCc3ccccc3)cc12	none
CCCN1CCc2c(sc(NC(=O)c3ccc(S(=O)(=O)N(C)c4ccccc4)cc3)c2C(N)=O)C1	CRFR2-BP ag 99 (no result: DDE Tn6 FP inh, Tn7 DDE FP)
COC(=O)/C=C1\SC(=Nc2ccc(Cl)c(Cl)c2)NC1=O	none
CC(=O)Nc1nc2n(n1)C(c1ccc(F)cc1)C=C(c1ccccc1)N2 (stereo not drawn)	CRFR2-BP ag 75
O=c1ccc2cc(S(=O)(=O)NCc3ccccc3)ccc2[nH]1	CRFBP-R2 block 99
Cc1ccc(N2C(=O)c3sc4nnc(C)c(=O)n4c3C2=O)cc1	CRFBP-R2 block 52
Cc1cc(C)n(CCC(=O)N=Nc2c(O)[nH]c3ccccc23)n1	none
C[C@@H](/C=C/C(=O)OC(C)(C)C)Sc1ccc(C(C)(C)C)cc1	none (no result: CRFR2-BP ag, CRFBP-R2 block)
O=C(CCNS(=O)(=O)c1ccc(Br)cc1)NCc1ccco1	none
O=C1OCCC1Sc1nc2cc(Cl)ccc2s1 (stereo not drawn)	none
CN(C)CCCNC(=O)c1ccccc1Oc1ccccc1	CRFBP-R2 block 59
O=C(NCc1ccco1)C1CCCN(S(=O)(=O)c2cccs2)C1 (stereo not drawn)	none (no result: CRFR2-BP ag, CRFBP-R2 block)
COc1ccc(-c2csc3nc(C(C)C)oc(=O)c23)cc1OC	none
CC[C@H](CCCc1ccc(OC)cc1)CCC(=O)N(c1ccccc1)c1ccccc1	none (no result: CRFR2-BP ag, CRFBP-R2 block)
COCCCNC(=O)C(=O)Nc1cc2c3c(c1)CCN3C(=O)CC2	none
COc1ccc(Cc2nnc(NC(=O)Nc3ccc(C)cc3)s2)cc1OC	CRFBP-R2 block 83
Cc1ccc(S(=O)(=O)c2nnn3c2nc(N2CCOCC2)c2ccccc23)c(C)c1	CRFBP-R2 block 106
Cc1cc(O)c(C2(O)C(=O)Nc3cc(Br)ccc32)cc1C (stereo not drawn)	CRFBP-R2 block 121
CC(C)CNC(=O)OCc1cn(Cc2cc(F)cc(F)c2)nn1	none (no result: CRFR2-BP ag, CRFBP-R2 block)
C=CCNC(=O)c1cccc2c1C(=O)c1ccc(N3CCOCC3)cc1S2(=O)=O	CRFBP-R2 block 98
COc1nc(N/N=C/c2ccc(-c3ccccc3[N+](=O)[O-])o2)nc(N2CCOCC2)n1	none
CCC(=O)/C=C1/Sc2ccccc2N1CC	none
CC(C1=CCCCC1)c1cnn(C)c1 (stereo not drawn)	none (no result: CRFR2-BP ag, CRFBP-R2 block)
CC(C)(C)C(=O)Nc1sc2c(c1C#N)CCN(Cc1ccccc1)C2	CRFR2-BP ag 162
CC1C2=C(CC(C)(C)CC2=O)NC2=C1C(=O)CC(C)(C)C2	CRFR2-BP ag 67.5
C#CCN1CC(N(C)CCOC(=O)CC2C=CCC2)CS1(=O)=O (stereo not drawn)	none (no result: CRFR2-BP ag, CRFBP-R2 block)
O=C(CCN1CCCC1=O)NC1CCCc2c1cnn2-c1ccccc1F (stereo not drawn)	CRFBP-R2 block 54
C=CCNC(=O)c1ccc(Cl)cc1Cl	none
CC(C)C(=O)N1CCC(Oc2cccnc2)CC1	none (no result: CRFR2-BP ag, CRFBP-R2 block)
CC(C)[C@@H](CO)N1Cc2nnn(Cc3ccccc3)c2-c2ccccc2S1(=O)=O	none (no result: CRFR2-BP ag, CRFBP-R2 block)
O=C1CCC(=O)N1c1nc2n(n1)C(c1ccccc1)C=C(c1ccc(Br)cc1)N2 (stereo not drawn)	none
O=P(c1ccccc1)(c1ccccc1)c1cc(S(=O)(=O)O)ccc1O	CRFR2-BP ag 115.0
CNC(=O)c1c(NC(=O)c2ccc(S(=O)(=O)N3CCCc4ccccc43)cc2)sc2c1CCN(C)C2	CRFR2-BP ag 159
COc1ccccc1NC(=O)CSc1nnc(CNC(=O)c2ccco2)o1	CRFBP-R2 block 66
C=CCC[C@@H](Cc1ccc(F)cc1)C(=O)OC[C@H](Cc1c[nH]c2ccccc12)NC(=O)[C@@H](CC=C)CC(=O)NCCO	CRFR2-BP ag 58
O=C(Nc1ccc(SC(F)F)cc1)c1ccc2c(=O)n3c(nc2c1)CCC3	CRFR2-BP ag 74
